This note sets out measurements from ChEMBL document CHEMBL1145430, “Synthesis and simple 18F-labeling of 3-fluoro-5-(2-(2-(fluoromethyl)thiazol-4-yl)ethynyl)benzonitrile as a high affinity radioligand for imaging monkey brain metabotropic glutamate subtype-5 receptors with positron emission tomography” (J Med Chem, 2007).

Molecules are shown by their SMILES.

The target of data set [1] is Metabotropic glutamate receptor 5 (Rattus norvegicus, UniProt P31424). Description: Displacement of […] from mGluR5 in rat brain membrane. It counts as cell membranes. A digest of the protocol: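 Competition binding against [³H]MPEPy in rat whole-brain membranes (minus cerebellum and brainstem), homogenized in 50 mM Tris-HCl/saline pH 7.5, pelleted at 39 800 g. Membranes 5 mg/800 µL final. Competitor from 10 mM ethanol stock, final 0.01 nM to 1 mM. Incubated 1 h at 22 °C, filtered on PEI-soaked GF/B, washed with cold saline, scintillation counted. Three determinations.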

In data set [2] the test system is Hippocampus. Description: Drug uptake in rhesus monkey hippocampus at 4 mCi, iv in presence of 6-methyl-2-(phenylethynyl)-pyridine after 60 to 120 mins. It counts as ADME, organism-based, Macaca mulatta. Particulars: in vivo. A digest of the protocol:
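Same rhesus monkey on a separate day, given blocker 5 mg/kg i.v. in saline with 10% ethanol 15 min before [18F] radioligand (3.8 mCi i.v.). HRRT PET. Regional uptake expressed as %SUV from MRI-coregistered regions of interest, averaged over 60–120 min.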

In another data set the test system is Blood. Description: Biodistribution in rhesus monkey blood at 4 mCi, iv after180 mins. Type of data set: ADME, organism-based, Macaca mulatta. Particulars: in vivo, 3 h. A digest of the protocol: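 Anesthetized rhesus monkey given [18F] radioligand i.v. Heparinized blood drawn at 1 min intervals to 5 min, then at 10, 25, 40, 60, 90, 120 and 180 min, and kept on ice. Centrifuged 1800 g for 1.5 min. Plasma and cells γ-counted to give the partition of radioactivity into the cellular fraction.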

The subject of data set [3] is Hippocampus. Briefly: Drug uptake in rhesus monkey hippocampus at 4 mCi, iv after 60 to 120 mins. Type of data set: ADME, organism-based, Macaca mulatta. Particulars: in vivo. A digest of the protocol: (§1)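 Anesthetized rhesus monkey (~10 kg; ketamine, propofol, isoflurane) given [18F] radioligand 4.0 mCi i.v. Imaged on HRRT with attenuation and scatter correction. Regional time–activity curves from MRI-coregistered regions of interest, expressed as %SUV (normalized for injected activity and body weight). Hippocampal uptake averaged over 60–120 min.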

Another data set deals with Plasma. Description: Stability in rhesus monkey plasma at 5 uCi after 168 mins. Type of data set: ADME, cell-free, Macaca mulatta. Particulars: 2.8 h. A digest of the protocol:
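Plasma was obtained by spinning whole monkey blood at 1800 g for 5 min. Plasma (1.0 mL) was incubated with 5 μCi radioligand at room temperature for 168 min, and a sample was analyzed by reverse-phase radio-HPLC.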

The nature of data set [4]: Stability in rhesus monkey brain at 100 uCi in 37 degC after 90 mins. Type of data set: ADME, tissue-based, Macaca mulatta. A digest of the protocol:
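Monkey brain tissue (3.34 g, stored at -70 °C for 1 year) was homogenized on ice with about 100 μCi radioligand, incubated at 37 °C and sampled at 5-90 min. Samples were taken into acetonitrile spiked with carrier plus 0.5 M KF, counted and centrifuged at 10 000 g for 1 min. Supernatants went to HPLC, and pellets were counted to give recovery.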

Another data set concerns Brain. Briefly: Drug uptake in rhesus monkey brain at 4 mCi, iv. Type of data set: ADME, organism-based, Macaca mulatta. The conditions noted are these: in vivo. A digest of the protocol: as §1
The nature of data set [5]: Stability in phosphate buffered saline at pH 7.4 after 71 mins. Type of data set: physicochemical. The conditions noted are these: buffer, pH 7.4, 71 min. A digest of the protocol:
(§2)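 The radioligand was dissolved in water, sampled at 34, 48 and 159 min, and analyzed at once by reverse-phase radio-HPLC (Novapak C-18, MeOH–H2O–Et3N 70:30:0.1, 2.0 mL/min). A second solution in 0.9% saline containing 0.15 mM phosphoric acid was sampled at 54 and 71 min and analyzed the same way.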

For data set [6], the system named is Striatum. Description: Drug uptake in rhesus monkey striatum at 4 mCi, iv in presence of 6-methyl-2-(phenylethynyl)-pyridine after 60 to 120 mins. Type of data set: ADME, organism-based, Macaca mulatta. The conditions noted are these: in vivo. A digest of the protocol:
(§3)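 Rhesus monkey (~10 kg) anesthetized with ketamine (10 mg/kg, i.m.) and propofol (5 mg/kg, i.v.), then isoflurane 1.0-4.0% in oxygen; body temperature 37-37.5 °C. Radioligand given i.v. and imaged on HRRT PET with attenuation and scatter correction. For blockade, MPEP/MTEP (5 mg/kg, i.v., in saline with 10% ethanol) given 15 min before tracer in the same monkey. Striatal ROI expressed as %SUV (normalized to injected activity and body weight) over 60-120 min.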

Data set [7] is described as follows: Stability in human brain at 50 uCi in 37 degC after 3 hrs. It counts as ADME, tissue-based. A digest of the protocol:
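Human brain tissue (1.76 g) was homogenized in ice-cold saline (3 mL), then mixed with about 50 μCi radioligand in ethanol–water 1:1. The mixture was incubated at 37 °C and sampled at 5-180 min. Samples were taken into carrier-spiked acetonitrile plus 0.5 M KF, counted and centrifuged at 10 000 g. Supernatants went to HPLC, and pellets were counted to give recovery.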

Data set [8] can be described thus: Stability in human whole blood at 2 uCi. It counts as ADME, tissue-based. The conditions noted are these: read-out: Stability. A digest of the protocol: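 Radioligand (2 μCi) was added to human whole blood (2.0 mL) at 23 °C and sampled at 10-90 min. Each sample was mixed with acetonitrile spiked with carrier and with KF (0.5 M), counted and centrifuged at 10 000 g for 1 min. The supernatant was analyzed by radio-HPLC.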

Data set [9] in a line: Stability in aqueous solution after 159 mins. It counts as physicochemical. Particulars: buffer, 2.65 h. A digest of the protocol: as §2
Data set [10] has as its system Striatum. Briefly: Drug uptake in rhesus monkey striatum at 4 mCi, iv after 60 to 120 mins. It counts as ADME, organism-based, Macaca mulatta. The conditions noted are these: in vivo. A digest of the protocol:
as §3

Metabotropic glutamate receptor 5, sequence (P31424 whole entry): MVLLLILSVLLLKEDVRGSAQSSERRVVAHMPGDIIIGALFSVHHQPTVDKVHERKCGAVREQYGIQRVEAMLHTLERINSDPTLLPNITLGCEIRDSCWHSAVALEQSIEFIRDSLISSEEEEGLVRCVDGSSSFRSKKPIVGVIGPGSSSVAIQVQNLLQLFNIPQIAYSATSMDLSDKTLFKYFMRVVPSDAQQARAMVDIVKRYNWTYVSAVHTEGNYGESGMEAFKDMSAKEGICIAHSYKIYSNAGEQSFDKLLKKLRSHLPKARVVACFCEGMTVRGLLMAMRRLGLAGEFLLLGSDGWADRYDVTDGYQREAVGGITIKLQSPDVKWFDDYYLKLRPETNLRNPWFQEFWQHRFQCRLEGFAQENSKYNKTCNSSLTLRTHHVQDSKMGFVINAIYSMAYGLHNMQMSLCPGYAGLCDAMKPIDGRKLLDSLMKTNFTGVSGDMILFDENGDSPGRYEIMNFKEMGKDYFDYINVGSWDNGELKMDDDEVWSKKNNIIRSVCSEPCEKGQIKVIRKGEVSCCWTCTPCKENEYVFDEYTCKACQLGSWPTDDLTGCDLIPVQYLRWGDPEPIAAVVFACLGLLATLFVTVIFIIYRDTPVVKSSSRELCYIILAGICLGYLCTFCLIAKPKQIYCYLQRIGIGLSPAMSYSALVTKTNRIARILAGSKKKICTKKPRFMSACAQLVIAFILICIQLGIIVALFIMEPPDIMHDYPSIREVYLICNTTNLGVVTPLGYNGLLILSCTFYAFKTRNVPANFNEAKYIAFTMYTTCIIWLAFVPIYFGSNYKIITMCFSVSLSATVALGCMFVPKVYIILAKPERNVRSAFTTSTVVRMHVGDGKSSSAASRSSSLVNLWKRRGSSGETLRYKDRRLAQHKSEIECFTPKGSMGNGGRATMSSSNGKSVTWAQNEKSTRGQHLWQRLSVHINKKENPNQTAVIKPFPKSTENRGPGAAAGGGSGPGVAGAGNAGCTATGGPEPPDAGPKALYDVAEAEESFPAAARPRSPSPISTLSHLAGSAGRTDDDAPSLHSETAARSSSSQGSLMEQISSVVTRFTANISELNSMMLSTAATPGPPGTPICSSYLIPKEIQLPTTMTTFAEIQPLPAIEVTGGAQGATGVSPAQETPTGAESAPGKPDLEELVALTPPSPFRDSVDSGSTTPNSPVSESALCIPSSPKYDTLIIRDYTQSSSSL

As to `COc1cccc(C#Cc2csc(CF)n2)c1`, in data set [1], the concentration for half-maximal inhibition (IC50) was found to be 520 pM.

With `N#Cc1cccc(C#Cc2csc(CF)n2)c1`, the IC50 in data set [1] worked out at 60 pM.

Regarding `N#Cc1cc(F)cc(C#Cc2csc(C[18F])n2)c1`, the Drug uptake is 200% in the data set with Hippocampus [2]; 33.9% in the data set on Blood; 500% with Hippocampus [3]; 450% in the data set on Brain; 200% with Striatum [6]; 500% with Striatum [10]. Moreover, the Stability result (in the data set on Plasma; in data set [5]; in data set [9]) was “Stable” each time. Moreover, in [4], the remaining at 1.5 h, 100 uCi was 98.2%. The molecule also yielded a remaining at 3 h, 50 uCi in [7] of 98.6%. In data set [8], the remaining at 2 uCi was above 98%.

In general, IC50 refers to the concentration that gives 50% inhibition.
